Experimental data taken from ChEMBL document CHEMBL1137671, “Synthesis of 1-(2,6-dichlorophenyl)-3-methylene-1,3-dihydro-indol-2-one derivatives and in vitro anticancer evaluation against SW620 colon cancer cell line” (Eur J Med Chem, 2009).
In brackets after ≈: the same amount, converted by molar mass.

Tests used:
[1] = Inhibition of FGFR autophosphorylation
SW-620 = experiment: Cytotoxicity against human SW620 cells after 3 days by MTT assay; format: functional; conditions: SW-620, 72 h, read-out: ED50 (the source's name)
Outline: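 SW620 human colon cancer cells seeded at 10,000 per well and exposed to 1-100 µM for 72 h in a CO₂ incubator, with untreated controls. Then 125 µg MTT per well for 3 h, followed by lysis in 10% SDS-0.01 N HCl. Absorbance was read at 540 nm. % cytotoxicity = (1 − (treated − blank)/control) × 100.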

| SMILES | IC50 [1] [µM] | EC50 (SW-620) [µg/mL] |
| --- | --- | --- |
| O=CN1CCN(c2ccc(/C=C3\C(=O)Nc4ccccc43)cc2)CC1 | 10 | – |
| O=C1/C(=C\c2cccc3ccccc23)c2ccccc2N1c1c(Cl)cccc1Cl | – | > 100 |
| O=C1/C(=C/c2cc3ccccc3nc2Cl)c2ccccc2N1c1c(Cl)cccc1Cl | – | 25 (≈ 55.3 µM) |
| O=C1/C(=C/c2ccc(Cl)cc2)c2ccccc2N1c1c(Cl)cccc1Cl | – | 100 (≈ 250 µM) |
| O=C1/C(=C/c2ccc(Cl)cc2Cl)c2ccccc2N1c1c(Cl)cccc1Cl | – | 2 (≈ 4.6 µM) |
| O=C1Cc2ccccc2N1c1c(Cl)cccc1Cl | – | > 100 |
| O=C1/C(=C/c2ccccc2[N+](=O)[O-])c2ccccc2N1c1c(Cl)cccc1Cl | – | 90 (≈ 219 µM) |
| COc1ccc(/C=C2/C(=O)N(c3c(Cl)cccc3Cl)c3ccccc32)cc1 | – | > 100 |
| O=C1/C(=C/c2cccc(Oc3ccccc3)c2)c2ccccc2N1c1c(Cl)cccc1Cl | – | 50 (≈ 109 µM) |
| COc1ccc(/C=C2/C(=O)N(c3c(Cl)cccc3Cl)c3ccccc32)cc1OC | – | 50 (≈ 117 µM) |
| CN(C)c1ccc(/C=C2/C(=O)N(c3c(Cl)cccc3Cl)c3ccccc32)cc1 | – | > 100 |
| O=C1/C(=C/c2c(Cl)cccc2Cl)c2ccccc2N1c1c(Cl)cccc1Cl | – | > 100 |
| O=C1/C(=C/c2ccccc2)c2ccccc2N1c1c(Cl)cccc1Cl | – | 100 (≈ 273 µM) |
| O=C1/C(=C/c2cccc(Cl)c2)c2ccccc2N1c1c(Cl)cccc1Cl | – | 50 (≈ 125 µM) |
| Cc1ccc2cc(/C=C3/C(=O)N(c4c(Cl)cccc4Cl)c4ccccc43)c(Cl)nc2c1C | – | > 100 |
| O=C1/C(=C/c2ccco2)c2ccccc2N1c1c(Cl)cccc1Cl | – | > 100 |
| Cc1ccc2nc(Cl)c(/C=C3/C(=O)N(c4c(Cl)cccc4Cl)c4ccccc43)cc2c1 | – | 40 (≈ 85.9 µM) |
| O=C1/C(=C/c2ccccc2Cl)c2ccccc2N1c1c(Cl)cccc1Cl | – | 15 (≈ 37.4 µM) |
| O=C1/C(=C/c2ccc(O)cc2)c2ccccc2N1c1c(Cl)cccc1Cl | – | 50 (≈ 131 µM) |
| O=C1/C(=C/c2ccc(F)cc2)c2ccccc2N1c1c(Cl)cccc1Cl | – | 5 (≈ 13 µM) |
| Cc1c[nH]c(/C=C2\C(=O)Nc3ccccc32)c1CCC(=O)O | 10 | – |
